The source made the active and inactive calls. No cut-off for these calls is given here.
How the values were obtained:
[1] = Cytotoxicity against human PC3 cells after 48 hrs by MTT assay; assay type: functional, cell-based, PC-3
Summary of the method: (§1)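 Tumor cells in log phase in RPMI 1640 + 10% FBS, seeded at 3×10^4 cells mL-1 and incubated 24 h (37 °C, 5% CO2). Test samples added at pre-set concentrations (6 wells each), doxorubicin as reference; 48 h exposure. MTT (2.5 mg·mL-1 in PBS) added for 4 h, formazan dissolved in DMSO, A570 read.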

Bcap37 = test: Cytotoxicity against human Bcap37 cells after 48 hrs by MTT assay; assay type: functional, cell-based; summary of the method: as §1
[2] = Cytotoxicity against human MGC803 cells after 48 hrs by MTT assay; assay type: functional, cell-based, MGC-803; summary of the method: as §1
HepG2 = test: Cytotoxicity against human HepG2 cells after 48 hrs by MTT assay; assay type: functional, cell-based; summary of the method: as §1
[3] = Cytotoxicity against human GES-1 cells after 48 hrs by MTT assay; assay type: cell-based; details: GES1, 48 h
Summary of the method: (§2)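 Human normal gastric mucosa GES-1 and liver L-02 cells; MTT assay; IC50 expressed in mM as mean of triplicate experiments.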

[4] = Cytotoxicity against human L02 cells after 48 hrs by MTT assay; assay type: cell-based; details: L02, 48 h; summary of the method: as §2
[5] = target: T1, Telomerase reverse transcriptase (Homo sapiens, UniProt O14746); test: Inhibition of telomerase in human MGC-803 cells after 24 hrs by TRAP-PCR-ELISA assay; assay type: cell-based
T1 sequence (O14746 whole entry): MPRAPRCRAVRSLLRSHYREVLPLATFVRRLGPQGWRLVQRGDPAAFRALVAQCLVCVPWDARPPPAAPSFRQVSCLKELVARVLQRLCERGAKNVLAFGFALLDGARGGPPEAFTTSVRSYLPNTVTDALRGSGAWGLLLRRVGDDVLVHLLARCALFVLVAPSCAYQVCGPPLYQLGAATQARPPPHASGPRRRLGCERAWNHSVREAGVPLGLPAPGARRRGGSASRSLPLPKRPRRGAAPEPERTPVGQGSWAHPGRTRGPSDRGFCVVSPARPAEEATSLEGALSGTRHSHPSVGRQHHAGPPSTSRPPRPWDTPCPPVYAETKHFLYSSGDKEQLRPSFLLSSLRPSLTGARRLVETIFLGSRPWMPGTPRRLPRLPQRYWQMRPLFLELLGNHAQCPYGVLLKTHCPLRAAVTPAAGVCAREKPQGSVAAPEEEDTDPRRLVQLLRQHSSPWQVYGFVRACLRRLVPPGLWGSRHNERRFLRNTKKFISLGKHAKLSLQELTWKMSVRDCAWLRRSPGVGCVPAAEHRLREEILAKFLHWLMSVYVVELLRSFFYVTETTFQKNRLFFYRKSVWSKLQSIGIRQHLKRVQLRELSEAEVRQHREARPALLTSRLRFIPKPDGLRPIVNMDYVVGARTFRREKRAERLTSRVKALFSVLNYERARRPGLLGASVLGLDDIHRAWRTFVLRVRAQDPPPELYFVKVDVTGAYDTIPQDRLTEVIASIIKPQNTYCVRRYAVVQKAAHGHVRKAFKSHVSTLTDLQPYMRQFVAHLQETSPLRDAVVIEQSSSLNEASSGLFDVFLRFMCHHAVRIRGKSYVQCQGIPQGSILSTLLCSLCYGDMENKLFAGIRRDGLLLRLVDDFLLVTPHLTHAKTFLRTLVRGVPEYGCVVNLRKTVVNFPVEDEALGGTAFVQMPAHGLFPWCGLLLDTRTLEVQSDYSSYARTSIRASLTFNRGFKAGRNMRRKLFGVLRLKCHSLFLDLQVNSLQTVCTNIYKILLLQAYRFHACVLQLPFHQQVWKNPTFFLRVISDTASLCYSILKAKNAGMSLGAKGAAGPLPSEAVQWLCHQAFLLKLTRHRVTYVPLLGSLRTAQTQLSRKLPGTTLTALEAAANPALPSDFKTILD
Summary of the method: (§3)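 Cells lysed in RIPA on ice for 30 min; extract incubated with TRAP mix at 25 °C for 30 min, then 35 PCR cycles. Products hybridized to DIG probe, captured on streptavidin, detected with peroxidase anti-DIG at 490 nm; mean±SD.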

[6] = target: T1, Telomerase reverse transcriptase; test: Inhibition of telomerase in human MGC-803 cells upto 60 uM after 24 hrs by TRAP-PCR-ELISA assay; assay type: cell-based; summary of the method: as §3
[7] = Homo sapiens, PC-3, 48 h, read-out: IC50
[8] = Homo sapiens, Bcap37, 48 h, read-out: IC50
[9] = Homo sapiens, MGC-803, 48 h, read-out: IC50
[10] = Homo sapiens, HepG2, 48 h, read-out: IC50

Row | SMILES | IC50 [5] | inhibition [6] | IC50 [1, 7] | IC50 (Bcap37; [8]) | IC50 [2, 9] | IC50 (HepG2; [10]) | IC50 [3] | IC50 [4] | IC50 ([2]; mgc-803) | IC50 (HepG2; hepg2) | IC50 ([1]; pc-3) | IC50 (Bcap37; bcap37)
1 | C=CCN(CC=C)CC(=O)N1N=C(C)CC1c1cc(Br)ccc1O (stereo unspecified) | 11.8 µM | – | 3.09 µM | 4.95 µM | 10.2 µM | 7.87 µM | – | – | – | – | – | –
2 | CCNCC(=O)N1N=C(c2cc3ccccc3oc2=O)CC1c1ccccc1 (stereo unspecified) | 6.68 µM | – | 5.58 µM | 6.49 µM | 26.6 µM | 30.6 µM | – | – | – | – | – | –
3 | COc1ccccc1C1CC(C)=NN1C(=O)CN(C(C)C)C(C)C (stereo unspecified) | 14.2 µM | – | 5.2 µM | 34.2 µM | 21.5 µM | 8.4 µM | – | – | – | – | – | –
4 | CC(=O)Oc1ccccc1C1CC(C)=NN1C(=O)CN1CCCC1 (stereo unspecified) | 6.3 µM | – | 6.21 µM | 5.21 µM | 6.51 µM | 5.09 µM | – | – | – | – | – | –
5 | O=C(c1ccccc1)N1N=C(c2cc3ccccc3oc2=O)CC1c1ccccc1 (stereo unspecified) | 8.74 µM | – | 5.87 µM | 32.2 µM | 12.7 µM | 36.6 µM | – | – | – | – | – | –
6 | CC1=NN(S(=O)(=O)c2ccc([N+](=O)[O-])cc2)C(c2cc(Cl)ccc2O)C1 (stereo unspecified) | 41.2 µM | – | 44.2 µM | 52.3 µM | – | – | – | – | Not Active | Not Active | – | –
7 | CC1=NN(C(=O)CN2CCN(C(=O)OC(C)(C)C)CC2)C(c2ccccc2O)C1 (stereo unspecified) | 6.77 µM | – | 3.44 µM | 6.74 µM | 17.6 µM | 5 µM | – | – | – | – | – | –
8 | CCCN(CCC)CC(=O)N1N=C(C)CC1c1cc(Br)ccc1O (stereo unspecified) | 9.94 µM | – | 19 µM | 15.3 µM | 20.2 µM | 9.81 µM | – | – | – | – | – | –
9 | O=C(c1ccccc1Cl)N1N=C(c2cc3ccccc3oc2=O)CC1c1ccccc1 (stereo unspecified) | 13.1 µM | – | 6.37 µM | 9.3 µM | 6.64 µM | 5.44 µM | – | – | – | – | – | –
10 | CC1=NN(C(=O)CCc2ccccc2)C(c2ccccc2O)C1 (stereo unspecified) | 11 µM | – | 9.38 µM | 25.7 µM | 24.1 µM | 20.6 µM | – | – | – | – | – | –
11 | O=C(CN1CCC(c2ccccc2)CC1)N1N=C(c2cc3ccccc3oc2=O)CC1c1ccccc1 (stereo unspecified) | 35.7 µM | – | – | – | – | – | – | – | Not Active | Not Active | Not Active | Not Active
12 | NC(=O)C1CCN(CC(=O)N2N=C(c3cc4ccccc4oc3=O)CC2c2ccccc2)CC1 (stereo unspecified) | 31.2 µM | – | 8.31 µM | 18.5 µM | 21.5 µM | 19.3 µM | – | – | – | – | – | –
13 | O=C(CN1CCC(O)CC1)N1N=C(c2cc3ccccc3oc2=O)CC1c1ccccc1 (stereo unspecified) | – | inactive | – | – | – | – | – | – | Not Active | Not Active | Not Active | Not Active
14 | O=c1oc2ccccc2cc1C1=NN(S(=O)(=O)c2ccc([N+](=O)[O-])cc2)C(c2ccccc2)C1 (stereo unspecified) | 31.3 µM | – | 46.6 µM | 37 µM | 41.2 µM | – | – | – | – | Not Active | – | –
15 | CC1=NN(C(=O)COc2ccc(Cl)cc2)C(c2ccccc2O)C1 (stereo unspecified) | 54.4 µM | – | 38.8 µM | – | – | – | – | – | Not Active | Not Active | – | Not Active
16 | CCN(CC)CC(=O)N1N=C(c2cc3ccccc3oc2=O)CC1c1ccccc1 (stereo unspecified) | 5.57 µM | – | 6.41 µM | 3.5 µM | 8.52 µM | 11.4 µM | – | – | – | – | – | –
17 | O=C(CN1CCC(Cl)CC1)N1N=C(c2cc3ccccc3oc2=O)CC1c1ccccc1 (stereo unspecified) | 57.8 µM | – | – | 24.2 µM | – | – | – | – | Not Active | Not Active | Not Active | –
18 | CCCNCC(=O)N1N=C(c2cc3ccccc3oc2=O)CC1c1ccccc1 (stereo unspecified) | 9.32 µM | – | 7.27 µM | 25.2 µM | 4.88 µM | 10.8 µM | – | – | – | – | – | –
19 | CCC(=O)N1N=C(C)CC1c1cc(Br)cc(Br)c1O (stereo unspecified) | 18.1 µM | – | 28.6 µM | 40.1 µM | 38.6 µM | 41.4 µM | – | – | – | – | – | –
20 | CC(=O)Oc1ccccc1C1CC(C)=NN1C(=O)CN1CCC(O)CC1 (stereo unspecified) | 5.69 µM | – | 25.6 µM | 9.8 µM | 3.51 µM | 12.3 µM | 2510 µM | 2230 µM | – | – | – | –
21 | CC(=O)Oc1ccccc1C1CC(C)=NN1C(=O)CN1CCCCC1C (stereo unspecified) | 6.2 µM | – | 11.1 µM | 17.9 µM | 5.14 µM | – | – | – | – | Not Active | – | –
22 | CCN(CC)CC(=O)N1N=C(C)CC1c1ccccc1OC(C)=O (stereo unspecified) | – | inactive | 51.2 µM | 44.2 µM | 29.5 µM | 33.2 µM | – | – | – | – | – | –
23 | CC1=NN(S(=O)(=O)c2ccc(C)cc2)C(c2cc(Br)cc(Br)c2O)C1 (stereo unspecified) | – | inactive | 51.2 µM | – | – | – | – | – | Not Active | Not Active | – | Not Active

Continued, in another order:

Row | IC50 [5] | inhibition [6] | SMILES | IC50 [1, 7] | IC50 (Bcap37; [8]) | IC50 [2, 9] | IC50 (HepG2; [10]) | IC50 [3] | IC50 [4] | IC50 ([2]; mgc-803) | IC50 (HepG2; hepg2) | IC50 ([1]; pc-3) | IC50 (Bcap37; bcap37)
24 | 2.27 µM | – | O=C(CCl)N1N=C(c2cc3ccccc3oc2=O)CC1c1ccccc1 (stereo unspecified) | 2.98 µM | 26.7 µM | 2.02 µM | 2.98 µM | 2110 µM | 1280 µM | – | – | – | –
25 | 3.15 µM | – | CNCC(=O)N1N=C(c2cc3ccccc3oc2=O)CC1c1ccccc1 (stereo unspecified) | 2.3 µM | 4.22 µM | 12.8 µM | 24 µM | – | – | – | – | – | –
26 | 3.17 µM | – | CC(C)CNCC(=O)N1N=C(c2cc3ccccc3oc2=O)CC1c1ccccc1 (stereo unspecified) | 1.92 µM | 6.3 µM | 29.7 µM | 9.97 µM | – | – | – | – | – | –
27 | 2.12 µM | – | CC(=O)Oc1ccccc1C1CC(C)=NN1C(=O)CN1CCCCC1 (stereo unspecified) | 4.07 µM | 12.8 µM | 4.89 µM | 19 µM | – | – | – | – | – | –
28 | 4.77 µM | – | CCCCCCN(CCCCCC)CC(=O)N1N=C(c2cc3ccccc3oc2=O)CC1c1ccccc1C(F)(F)F (stereo unspecified) | 6.03 µM | 12.2 µM | 6.87 µM | 12 µM | – | – | – | – | – | –
29 | 1.27 µM | – | CC(=O)Oc1ccccc1C1CC(C)=NN1C(=O)CCl (stereo unspecified) | 3.58 µM | 6.81 µM | 3.01 µM | 2.52 µM | 1840 µM | 2530 µM | – | – | – | –
30 | 3.03 µM | – | O=C(CN1CCOCC1)N1N=C(c2cc3ccccc3oc2=O)CC1c1ccccc1C(F)(F)F (stereo unspecified) | 12.1 µM | 14.2 µM | 10 µM | 21 µM | – | – | – | – | – | –
31 | 3.52 µM | – | CC(C)NCC(=O)N1N=C(c2cc3ccccc3oc2=O)CC1c1ccccc1 (stereo unspecified) | 1.87 µM | 2.21 µM | 10.3 µM | 6 µM | – | – | – | – | – | –
32 | 3.54 µM | – | CC(=O)Oc1ccccc1C1CC(C)=NN1C(=O)CN1CCC(C(C)=O)CC1 (stereo unspecified) | 6.8 µM | 20.1 µM | 4.12 µM | 7.8 µM | – | – | – | – | – | –
33 | 2.1 µM | – | CC1=NN(C(=O)CN2CCN(C)CC2)C(c2ccccc2O)C1 (stereo unspecified) | 11.8 µM | 6.21 µM | 7.85 µM | – | – | – | – | Not Active | – | –
34 | 3.68 µM | – | CC1=NN(C(=O)CCl)C(c2cc(Br)cc(Br)c2O)C1 (stereo unspecified) | 5.82 µM | 51.1 µM | 4.91 µM | 3.35 µM | – | – | – | – | – | –
35 | 3.44 µM | – | CC[N+](C)(CC)CC(=O)N1N=C(C)CC1c1ccccc1OC (stereo unspecified) | 4.17 µM | 5.15 µM | 3.32 µM | 3.67 µM | – | – | – | – | – | –
36 | 3.17 µM | – | CC1=NN(C(=O)CCl)C(c2cc(Br)ccc2O)C1 (stereo unspecified) | 8.89 µM | 32.3 µM | 13.5 µM | 16.3 µM | – | – | – | – | – | –

Source: ChEMBL document CHEMBL3785019, “Dihydropyrazole derivatives as telomerase inhibitors: Structure-based design, synthesis, SAR and anticancer evaluation in vitro and in vivo” (Eur J Med Chem, 2016)
